In ChEMBL document CHEMBL2390869, “Evolution of novel tricyclic CRTh2 receptor antagonists from a (E)-2-cyano-3-(1H-indol-3-yl)acrylamide scaffold” (Bioorg Med Chem Lett, 2013):
Values after ≈ are worked out from the molar mass of the structure shown.

What was measured:
[1] = Oral bioavailability in Wistar rat at 10 mg/kg; format: ADME, organism-based; conditions: in vivo
How it was run: (§1)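 Single doses given to three male Wistar rats per route: 10 mg/kg orally and 1 mg/kg intravenously, as a solution in 20% propyleneglycol/80% buffer. Plasma PK parameters were derived. CL, terminal T1/2 and Vss come from the intravenous arm. AUC0–last comes from the oral arm.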

[2] = Volume of distribution at steady state in Wistar rat at 10 mg/kg, po and 1 mg/kg, iv; format: ADME, organism-based; conditions: in vivo, read-out: Vdss; how it was run: as §1
[3] = Terminal half life in Wistar rat at 10 mg/kg, po and 1 mg/kg, iv; format: ADME, organism-based; conditions: in vivo, read-out: beta t1/2 (converted); how it was run: as §1
[4] = Clearance in Wistar rat at 10 mg/kg, po and 1 mg/kg, iv; format: ADME, organism-based; conditions: in vivo; how it was run: as §1
[5] = Cmax in Wistar rat at 10 mg/kg, po and 1 mg/kg, iv; format: ADME, organism-based; conditions: in vivo; how it was run: as §1
[6] = AUC (0 to last) in Wistar rat at 10 mg/kg, po; format: ADME, organism-based; parameters: time 0 - last, dose 10 mg/kg, route oral; conditions: plasma; how it was run: as §1
[7] = Stability in simulated intestinal fluid after 4 hrs by LC/MS analysis; format: physicochemical; conditions: read-out: Stability
How it was run: (§2)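 Compound incubated in simulated gastric fluid for 1 h or simulated intestinal fluid for 4 h. Unchanged parent recovered and measured by LC–MS, expressed as % parent.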

[8] = Stability in simulated gastric fluid after 1hr by LC/MS analysis; format: physicochemical; conditions: read-out: Stability; how it was run: as §2
[9] = Solubility of the compound in buffer at pH 4; format: physicochemical
How it was run: (§3)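 Solubility measured in buffered aqueous solution at pH 4 and pH 7, and in water, where the final pH of the aqueous solution was 4.6.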

[10] = Solubility of the compound in buffer at pH 7; format: physicochemical; how it was run: as §3
[11] = Aqueous solubility of the compound in water at pH 4.6; format: physicochemical; how it was run: as §3
[12] = Lipophilicity, log D of the compound at pH 7.4; format: physicochemical; conditions: buffer
[13] = Intrinsic clearance in rat hepatocytes measured per 10^6 cells; format: ADME, cell-based, Hepatocyte; conditions: read-out: CLH
How it was run: (§4)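 Intrinsic clearance determined in human and rat liver microsomes (per mg protein) and in rat hepatocytes (per 10⁶ cells).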

[14] = Intrinsic clearance in rat liver microsomes assessed per mg of protein; format: ADME, Microsome; conditions: read-out: CLH; how it was run: as §4
[15] = Metabolic stability in human plasma assessed as compound remaining after 4 hrs; format: ADME, cell-free; conditions: read-out: Stability
How it was run: (§5)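 Compound incubated in rat and human plasma for up to 4 h. Unchanged parent quantified by LC–MS, reported as % parent remaining at 4 h plus elimination half-life.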

[16] = Intrinsic clearance in human liver microsomes assessed per mg of protein; format: ADME, Microsome; conditions: read-out: CLH; how it was run: as §4
[17] = Half life in rat plasma; format: ADME, cell-free; how it was run: as §5
[18] = Half life in human plasma; format: ADME, cell-free; how it was run: as §5
[19] = Metabolic stability in rat plasma assessed as compound remaining after 4 hrs; format: ADME, cell-free; conditions: read-out: Stability; how it was run: as §5
Cytochrome P450 2D6 = Cytochrome P450 2D6 (Homo sapiens, UniProt P10635); assay: Inhibition of CYP2D6 (unknown origin); format: ADME
Chain of Cytochrome P450 2D6 (P10635 whole entry): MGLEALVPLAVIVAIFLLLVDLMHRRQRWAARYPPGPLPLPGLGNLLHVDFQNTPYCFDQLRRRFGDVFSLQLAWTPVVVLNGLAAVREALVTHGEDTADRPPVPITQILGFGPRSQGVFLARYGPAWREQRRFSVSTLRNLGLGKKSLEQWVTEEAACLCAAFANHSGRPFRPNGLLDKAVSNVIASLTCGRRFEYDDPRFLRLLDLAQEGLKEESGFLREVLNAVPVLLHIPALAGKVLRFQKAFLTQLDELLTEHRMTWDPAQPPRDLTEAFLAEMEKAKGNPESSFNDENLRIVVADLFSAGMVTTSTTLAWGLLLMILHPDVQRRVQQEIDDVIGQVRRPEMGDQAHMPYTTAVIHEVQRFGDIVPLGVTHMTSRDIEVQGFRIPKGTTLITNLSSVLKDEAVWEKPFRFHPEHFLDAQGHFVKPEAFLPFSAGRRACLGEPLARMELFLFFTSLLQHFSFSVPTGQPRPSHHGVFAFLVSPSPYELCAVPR

Cytochrome P450 3A4 = Cytochrome P450 3A4 (Homo sapiens, UniProt P08684); assay: Inhibition of CYP3A4 (unknown origin); format: ADME
Chain of Cytochrome P450 3A4 (P08684 whole entry): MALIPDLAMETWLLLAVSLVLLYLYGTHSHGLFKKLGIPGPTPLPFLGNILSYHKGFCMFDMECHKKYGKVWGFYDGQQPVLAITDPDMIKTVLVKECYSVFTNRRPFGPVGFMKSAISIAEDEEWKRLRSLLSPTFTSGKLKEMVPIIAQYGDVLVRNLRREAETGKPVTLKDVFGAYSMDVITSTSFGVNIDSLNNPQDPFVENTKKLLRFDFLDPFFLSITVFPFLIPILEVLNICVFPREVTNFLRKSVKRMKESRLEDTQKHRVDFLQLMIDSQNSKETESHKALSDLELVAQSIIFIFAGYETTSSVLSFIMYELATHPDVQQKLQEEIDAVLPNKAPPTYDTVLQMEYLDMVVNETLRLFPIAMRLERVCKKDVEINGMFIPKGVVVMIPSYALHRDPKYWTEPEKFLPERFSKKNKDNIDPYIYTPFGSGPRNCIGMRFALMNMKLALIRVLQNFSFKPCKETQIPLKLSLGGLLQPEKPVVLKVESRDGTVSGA

Cytochrome P450 2C9 = Cytochrome P450 2C9 (Homo sapiens, UniProt P11712); assay: Inhibition of CYP2C9 (unknown origin); format: ADME
Chain of Cytochrome P450 2C9 (P11712 whole entry): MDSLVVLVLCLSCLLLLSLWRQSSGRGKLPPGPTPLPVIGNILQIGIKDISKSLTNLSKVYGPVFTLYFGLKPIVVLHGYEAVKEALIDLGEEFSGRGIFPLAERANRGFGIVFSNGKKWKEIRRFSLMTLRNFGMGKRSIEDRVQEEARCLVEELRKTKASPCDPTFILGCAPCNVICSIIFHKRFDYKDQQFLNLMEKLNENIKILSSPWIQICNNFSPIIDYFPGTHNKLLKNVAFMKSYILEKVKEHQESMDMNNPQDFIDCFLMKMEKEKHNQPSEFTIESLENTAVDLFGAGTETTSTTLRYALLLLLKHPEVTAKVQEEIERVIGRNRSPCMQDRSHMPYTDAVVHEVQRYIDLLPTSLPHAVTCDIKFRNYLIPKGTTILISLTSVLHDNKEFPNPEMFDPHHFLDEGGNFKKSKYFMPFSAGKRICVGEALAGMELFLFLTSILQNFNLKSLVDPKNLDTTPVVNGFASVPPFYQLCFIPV

[20] = biological target: Prostaglandin E2 receptor EP4 subtype (Homo sapiens, UniProt P35408); assay: Inhibition of PGE2 binding to human EP4 receptor
Chain of Prostaglandin E2 receptor EP4 subtype (P35408 whole entry): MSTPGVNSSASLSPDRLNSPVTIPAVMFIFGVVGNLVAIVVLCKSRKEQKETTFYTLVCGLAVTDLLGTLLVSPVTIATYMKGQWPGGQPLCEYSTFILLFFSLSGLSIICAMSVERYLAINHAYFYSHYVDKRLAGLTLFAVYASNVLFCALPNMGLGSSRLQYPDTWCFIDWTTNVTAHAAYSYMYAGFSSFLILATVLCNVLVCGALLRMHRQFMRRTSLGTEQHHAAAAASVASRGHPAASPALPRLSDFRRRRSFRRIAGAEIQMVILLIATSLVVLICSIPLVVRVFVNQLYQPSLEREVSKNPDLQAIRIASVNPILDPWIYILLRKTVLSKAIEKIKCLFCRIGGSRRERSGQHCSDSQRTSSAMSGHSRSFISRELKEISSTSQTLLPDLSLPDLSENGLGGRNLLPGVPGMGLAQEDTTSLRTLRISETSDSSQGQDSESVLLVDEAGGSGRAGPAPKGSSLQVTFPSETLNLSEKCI

[21] = biological target: T1, Prostaglandin E2 receptor EP3 subtype (Homo sapiens, UniProt P43115); assay: Antagonist activity at human EP3 receptor assessed as inhibition of PGE2-induced Ca2+ mobilization by FLIPR assay; format: functional
T1 sequence (P43115 whole entry): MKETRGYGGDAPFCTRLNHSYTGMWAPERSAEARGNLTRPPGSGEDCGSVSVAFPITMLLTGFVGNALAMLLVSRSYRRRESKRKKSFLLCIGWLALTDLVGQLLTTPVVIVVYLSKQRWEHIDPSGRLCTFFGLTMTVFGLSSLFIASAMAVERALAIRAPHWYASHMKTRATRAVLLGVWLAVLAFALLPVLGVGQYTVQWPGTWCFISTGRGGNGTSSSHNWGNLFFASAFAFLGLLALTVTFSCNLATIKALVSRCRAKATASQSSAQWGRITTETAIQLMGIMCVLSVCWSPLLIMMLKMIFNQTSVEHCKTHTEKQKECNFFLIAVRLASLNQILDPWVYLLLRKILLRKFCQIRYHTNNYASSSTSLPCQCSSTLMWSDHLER
How it was run: (§6)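 Antagonism measured as inhibition of agonist-induced Ca2+ mobilization by FLIPR: PGE2 as agonist for human EP1 and EP3, U46619 as agonist for human TP. Values are IC50.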

[22] = biological target: T2, Prostaglandin E2 receptor EP1 subtype (Homo sapiens, UniProt P34995); assay: Antagonist activity at human EP1 receptor assessed as inhibition of PGE2-induced Ca2+ mobilization by FLIPR assay; format: functional; how it was run: as §6
T2 sequence (P34995 whole entry): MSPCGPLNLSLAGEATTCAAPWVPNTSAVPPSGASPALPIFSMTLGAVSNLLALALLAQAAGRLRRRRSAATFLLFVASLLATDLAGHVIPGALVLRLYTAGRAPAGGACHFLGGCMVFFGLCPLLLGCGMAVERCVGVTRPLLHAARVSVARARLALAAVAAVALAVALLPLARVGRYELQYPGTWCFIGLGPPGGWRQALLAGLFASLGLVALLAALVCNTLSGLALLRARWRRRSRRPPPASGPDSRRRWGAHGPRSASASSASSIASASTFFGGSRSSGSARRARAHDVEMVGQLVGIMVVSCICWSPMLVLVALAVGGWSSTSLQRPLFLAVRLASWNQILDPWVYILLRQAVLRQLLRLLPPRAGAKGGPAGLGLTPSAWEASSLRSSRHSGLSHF

[23] = biological target: T3, Prostaglandin D2 receptor (Homo sapiens, UniProt Q13258); assay: Inhibition of PGD2 binding to human DP1 receptor
T3 sequence (Q13258 whole entry): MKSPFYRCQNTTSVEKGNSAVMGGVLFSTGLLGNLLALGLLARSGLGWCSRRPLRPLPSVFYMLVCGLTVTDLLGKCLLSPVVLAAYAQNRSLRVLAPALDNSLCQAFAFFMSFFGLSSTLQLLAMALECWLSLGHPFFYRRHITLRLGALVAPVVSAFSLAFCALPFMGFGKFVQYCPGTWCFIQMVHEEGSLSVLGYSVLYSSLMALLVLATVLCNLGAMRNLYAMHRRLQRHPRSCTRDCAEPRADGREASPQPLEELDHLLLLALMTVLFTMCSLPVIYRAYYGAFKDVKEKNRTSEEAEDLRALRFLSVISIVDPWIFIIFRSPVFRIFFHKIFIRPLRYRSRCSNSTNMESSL

[24] = biological target: T4, Prostaglandin D2 receptor 2 (Homo sapiens, UniProt Q9Y5Y4); assay: Displacement of [3H]PGD2 from human CRTh2 receptor
T4 sequence (Q9Y5Y4 whole entry): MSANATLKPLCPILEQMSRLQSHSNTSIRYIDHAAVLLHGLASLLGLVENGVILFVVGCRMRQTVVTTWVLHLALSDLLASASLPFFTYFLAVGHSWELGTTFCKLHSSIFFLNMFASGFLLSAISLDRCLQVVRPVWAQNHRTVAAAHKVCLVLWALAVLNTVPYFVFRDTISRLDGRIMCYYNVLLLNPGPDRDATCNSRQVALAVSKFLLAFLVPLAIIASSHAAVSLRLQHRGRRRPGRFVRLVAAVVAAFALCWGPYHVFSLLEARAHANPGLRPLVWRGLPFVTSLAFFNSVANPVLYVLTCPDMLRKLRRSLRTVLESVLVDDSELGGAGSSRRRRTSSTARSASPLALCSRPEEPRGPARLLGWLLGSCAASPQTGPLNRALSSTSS
How it was run: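 Human CRTh2 binding assay run in assay buffer. IC50 reported as the mean of at least three experiments.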

[25] = biological target: T4, Prostaglandin D2 receptor 2; assay: Displacement of [3H]PGD2 from human CRTh2 receptor in presence of human serum albumin
How it was run: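 Human CRTh2 binding assay run with 0.5% human serum albumin added to the assay buffer to mimic binding to blood proteins. IC50 is reported as the mean of at least three experiments.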

[26] = biological target: Prostaglandin E2 receptor EP2 subtype (Homo sapiens, UniProt P43116); assay: Inhibition of PGE2 binding to human EP2 receptor
Chain of Prostaglandin E2 receptor EP2 subtype (P43116 whole entry): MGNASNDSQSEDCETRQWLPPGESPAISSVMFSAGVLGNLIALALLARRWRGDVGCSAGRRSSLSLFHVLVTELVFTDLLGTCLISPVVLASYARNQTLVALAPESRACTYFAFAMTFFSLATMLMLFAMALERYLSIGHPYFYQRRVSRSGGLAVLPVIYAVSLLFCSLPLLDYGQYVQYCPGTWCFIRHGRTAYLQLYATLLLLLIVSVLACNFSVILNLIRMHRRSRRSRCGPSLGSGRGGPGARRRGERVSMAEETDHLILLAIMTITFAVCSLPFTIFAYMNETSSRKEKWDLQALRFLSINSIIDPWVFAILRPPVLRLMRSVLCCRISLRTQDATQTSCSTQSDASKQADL

Thromboxane A2 receptor = biological target: T5, Thromboxane A2 receptor (Homo sapiens, UniProt P21731); assay: Antagonist activity at human TP2 receptor assessed as inhibition of U46619-induced Ca2+ mobilization by FLIPR assay; format: functional; how it was run: as §6
T5 sequence (P21731 whole entry): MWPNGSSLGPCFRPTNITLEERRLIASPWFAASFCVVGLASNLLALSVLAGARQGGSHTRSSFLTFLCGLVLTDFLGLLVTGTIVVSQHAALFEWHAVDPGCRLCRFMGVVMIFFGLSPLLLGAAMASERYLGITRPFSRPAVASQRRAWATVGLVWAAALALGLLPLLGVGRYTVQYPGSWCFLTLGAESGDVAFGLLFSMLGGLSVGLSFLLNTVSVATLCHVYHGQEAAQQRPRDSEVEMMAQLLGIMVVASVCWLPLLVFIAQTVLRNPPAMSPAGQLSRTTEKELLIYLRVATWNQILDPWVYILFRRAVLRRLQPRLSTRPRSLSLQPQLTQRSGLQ

bioavailability [1]: 18%
Vd [2]: 0.7 L/kg
half-life [3]: 1 h
clearance [4]: 14 mL/min/kg
Cmax [5]: 213 ng/mL
AUC(0-t) [6]: 2200 ng·h/mL
remaining at 4 h [7]: 68%
remaining at 1 h [8]: 93%
solubility [9]: 7 µg/mL (≈ 18.2 µM)
solubility [10]: 670 µg/mL (≈ 1740 µM)
solubility [11]: 17 µg/mL (≈ 44.1 µM)
logD [12]: -0.4
hepatocyte CLint [13]: 11 µL/min/1e6 cells
microsomal CLint [14]: 32 µL/min/mg
remaining at 4 h [15]: 95%
microsomal CLint [16]: 6 µL/min/mg
half-life [17]: > 4 h
half-life [18]: > 4 h
remaining at 4 h [19]: 90%
IC50 (Cytochrome P450 2D6): > 10 µM
IC50 (Cytochrome P450 3A4): > 10 µM
IC50 (Cytochrome P450 2C9): > 10 µM
IC50 [20]: > 10 µM
IC50 [21]: > 10 µM
IC50 [22]: > 10 µM
IC50 [23]: 8.2 µM
IC50 [24]: 0.014 µM
IC50 [25]: 0.01 µM
IC50 [26]: > 10 µM
IC50 (Thromboxane A2 receptor): > 25 µM
SMILES: N#C/C(=C\c1cn(CC(=O)O)c2ccccc12)C(=O)N1CCCc2ccccc21
